# Source: ChEMBL document CHEMBL2412964, “Discovery of novel tetrahydro-pyrazolo [4,3-c] pyridines for the treatment of neuropathic pain: synthesis and neuropharmacology” (Eur J Med Chem, 2013)
# What was measured:
# Rattus norvegicus [1] = test: Antinociceptive activity in Wistar rat partial sciatic nerve ligation model assessed as reversal of tactile allodynia at 100 mg/kg, ip after 120 mins relative to control; assay type: functional; conditions: route intraperitoneal
# Rattus norvegicus [2] = test: Antinociceptive activity in Wistar rat partial sciatic nerve ligation model assessed as reversal of cold allodynia at 100 mg/kg, ip after 60 mins (reference value: 2.5 +/- 0.3%); assay type: functional; conditions: route intraperitoneal
# Rattus norvegicus [3] = test: Antinociceptive activity in Wistar rat partial sciatic nerve ligation model assessed as reversal of spontaneous pain response at 100 mg/kg, ip after 30 mins (reference value: 3.2 +/- 0.3%); assay type: functional; conditions: route intraperitoneal
# Rattus norvegicus [4] = test: Antinociceptive activity in Wistar rat chronic constriction injury model assessed as reversal of cold allodynia at 100 mg/kg, ip after 30 mins (reference value: 0.6 +/- 2.7%); assay type: functional; conditions: route intraperitoneal
# Rattus norvegicus [5] = test: Antinociceptive activity in Wistar rat chronic constriction injury model assessed as reversal of mechanical allodynia at 100 mg/kg, ip after 30 mins (reference value: 4.7 +/- 2.1%); assay type: functional; conditions: route intraperitoneal
# Rattus norvegicus [6] = test: Antinociceptive activity in Wistar rat partial sciatic nerve ligation model assessed as reversal of mechanical allodynia at 100 mg/kg, ip after 60 mins (reference value: 2.8 +/- 0.3%); assay type: functional; conditions: route intraperitoneal
# Rattus norvegicus [7] = test: Antinociceptive activity in Wistar rat partial sciatic nerve ligation model assessed as reversal of tactile allodynia at 100 mg/kg, ip after 30 mins (reference value: 7.7 +/- 0.7%); assay type: functional; conditions: route intraperitoneal
# Rattus norvegicus [8] = test: Antinociceptive activity in Wistar rat partial sciatic nerve ligation model assessed as reversal of cold allodynia at 100 mg/kg, ip after 30 mins (reference value: 4.1 +/- 1.0%); assay type: functional; conditions: route intraperitoneal
# Rattus norvegicus [9] = test: Antinociceptive activity in Wistar rat chronic constriction injury model assessed as reversal of spontaneous pain response at 100 mg/kg, ip after 60 mins (reference value: 4.6 +/- 0.6%); assay type: functional; conditions: route intraperitoneal
# Rattus norvegicus [10] = test: Antinociceptive activity in Wistar rat chronic constriction injury model assessed as reversal of mechanical allodynia at 100 mg/kg, ip after 60 mins (reference value: 4.9 +/- 1.0%); assay type: functional; conditions: route intraperitoneal
# Rattus norvegicus [11] = test: Antinociceptive activity in Wistar rat partial sciatic nerve ligation model assessed as reversal of mechanical allodynia at 100 mg/kg, ip after 30 mins (reference value: 2.9 +/- 0.3%); assay type: functional; conditions: route intraperitoneal
# Rattus norvegicus [12] = test: Antinociceptive activity in Wistar rat partial sciatic nerve ligation model assessed as reversal of cold allodynia at 100 mg/kg, ip after 120 mins (reference value: 1.5 +/- 0.5%); assay type: functional; conditions: route intraperitoneal
# Rattus norvegicus [13] = test: Antinociceptive activity in Wistar rat chronic constriction injury model assessed as reversal of mechanical allodynia at 100 mg/kg, ip after 120 mins (reference value: 5.3 +/- 0.5%); assay type: functional; conditions: route intraperitoneal
# Rattus norvegicus [14] = test: Antinociceptive activity in Wistar rat partial sciatic nerve ligation model assessed as reversal of spontaneous pain response at 100 mg/kg, ip after 60 mins (reference value: 2.9 +/- 0.3%); assay type: functional; conditions: route intraperitoneal
# Rattus norvegicus [15] = test: Antinociceptive activity in Wistar rat partial sciatic nerve ligation model assessed as reversal of tactile allodynia at 100 mg/kg, ip after 60 mins (reference value: 12.5 +/- 1.2%); assay type: functional; conditions: route intraperitoneal
# Rattus norvegicus [16] = test: Antinociceptive activity in Wistar rat partial sciatic nerve ligation model assessed as reversal of mechanical allodynia at 100 mg/kg, ip after 120 mins (reference value: 2.9 +/- 0.3%); assay type: functional; conditions: route intraperitoneal
# Rattus norvegicus [17] = test: Antinociceptive activity in Wistar rat partial sciatic nerve ligation model assessed as reversal of spontaneous pain response at 100 mg/kg, ip after 120 mins (reference value: 1.2 +/- 0.1%); assay type: functional; conditions: route intraperitoneal
# Rattus norvegicus [18] = test: Antinociceptive activity in Wistar rat chronic constriction injury model assessed as reversal of spontaneous pain response at 100 mg/kg, ip after 30 mins (reference value: 8.9 +/- 4.6%); assay type: functional; conditions: route intraperitoneal
# Rattus norvegicus [19] = test: Antinociceptive activity in Wistar rat chronic constriction injury model assessed as reversal of cold allodynia at 100 mg/kg, ip after 120 mins (reference value: 5.4 +/- 1.9%); assay type: functional; conditions: route intraperitoneal
# Rattus norvegicus [20] = test: Antinociceptive activity in Wistar rat chronic constriction injury model assessed as reversal of spontaneous pain response at 100 mg/kg, ip after 120 mins (reference value: 4.5 +/- 0.2%); assay type: functional; conditions: route intraperitoneal
# Rattus norvegicus [21] = test: Antinociceptive activity in Wistar rat chronic constriction injury model assessed as reversal of tactile allodynia at 100 mg/kg, ip after 30 mins (reference value: 3.4 +/- 0.8%); assay type: functional; conditions: route intraperitoneal
# Rattus norvegicus [22] = test: Antinociceptive activity in Wistar rat chronic constriction injury model assessed as reversal of tactile allodynia at 100 mg/kg, ip after 60 mins (reference value: 1.3 +/- 0.3%); assay type: functional; conditions: route intraperitoneal
# Rattus norvegicus [23] = test: Antinociceptive activity in Wistar rat chronic constriction injury model assessed as reversal of tactile allodynia at 100 mg/kg, ip after 120 mins (reference value: 4.1 +/- 2.1%); assay type: functional; conditions: route intraperitoneal
# Rattus norvegicus [24] = test: Antinociceptive activity in Wistar rat chronic constriction injury model assessed as reversal of cold allodynia at 100 mg/kg, ip after 60 mins (reference value: 6.3 +/- 1.9%); assay type: functional; conditions: route intraperitoneal
# Mus musculus [25] = test: Antinociceptive activity in Swiss albino mouse assessed as inhibition of formalin-induced flinching at 100 mg/kg administered 30 mins prior to test measured for 10 to 30 mins relative to control; assay type: functional
# Mus musculus [26] = test: Antinociceptive activity in Swiss albino mouse assessed as inhibition of acetic acid-induced writhing at 100 mg/kg administered 30 mins prior to acetic acid-challenge measured for 30 mins relative to control; assay type: functional
# Procedure, shortened: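 Swiss albino mice (20–25 g, either sex); writhing induced by i.p. 0.1 mL of 2.0% v/v acetic acid given half an hour after test compound dosing.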
# Mus musculus [27] = test: Neurotoxicity in Swiss albino mouse assessed as minimal motor impairment at 300 mg/kg after 4 hrs by rotarod test; assay type: toxicity, organism-based; set-up: dose 300 mg/kg; conditions: in vivo
# Procedure, shortened: (§1)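 Swiss albino mice of either sex, 20-25 g, dosed at 30, 100 and 300 mg/kg, three per group. Minimal motor impairment scored by rotarod at 0.5 and 4.0 h after dosing. Reported value is the lowest dose giving impairment in half or more of the mice.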
# Mus musculus [28] = test: Neurotoxicity in Swiss albino mouse assessed as minimal motor impairment at 300 mg/kg after 0.5 hrs by rotarod test; assay type: toxicity, organism-based; set-up: dose 300 mg/kg; conditions: in vivo; procedure, shortened: as §1
# Mus musculus [29] = test: Antinociceptive activity in Swiss albino mouse assessed as inhibition of formalin-induced flinching at 100 mg/kg administered 30 mins prior to test measured up to 5 mins relative to control; assay type: functional
compound,measurement,setting,value
NCC1(CC(=O)O)CCCCC1 [GABAPENTIN],Activity,Rattus norvegicus [1],58.5%
same,Activity,Rattus norvegicus [2],58.2%
same,Activity,Rattus norvegicus [3],92.9%
same,Activity,Rattus norvegicus [4],58%
same,Activity,Rattus norvegicus [5],92.9%
same,Activity,Rattus norvegicus [6],91.3%
same,Activity,Rattus norvegicus [7],43.1%
same,Activity,Rattus norvegicus [8],54.1%
same,Activity,Rattus norvegicus [9],91.2%
same,Activity,Rattus norvegicus [10],78.6%
same,Activity,Rattus norvegicus [11],86.2%
same,Activity,Rattus norvegicus [12],32.1%
same,Activity,Rattus norvegicus [13],75.7%
same,Activity,Rattus norvegicus [14],94.2%
same,Activity,Rattus norvegicus [15],56.1%
same,Activity,Rattus norvegicus [16],55.8%
same,Activity,Rattus norvegicus [17],82.4%
same,Activity,Rattus norvegicus [18],71.2%
same,Activity,Rattus norvegicus [19],35.6%
same,Activity,Rattus norvegicus [20],88.8%
same,Activity,Rattus norvegicus [21],35.4%
same,Activity,Rattus norvegicus [22],59.4%
same,Activity,Rattus norvegicus [23],50.7%
same,Activity,Rattus norvegicus [24],42.9%
CCN1CCc2c(c(C)nn2C(=O)Nc2ccc(F)cc2F)C1,Activity,Rattus norvegicus [1],39.2%
same,Activity,Rattus norvegicus [2],35.4%
same,inhibition in vivo at 100 mg/kg,Mus musculus [25],14.3%
same,Activity,Rattus norvegicus [3],59.2%
same,Activity,Rattus norvegicus [4],72.7%
same,Activity,Rattus norvegicus [5],62.1%
same,Activity,Rattus norvegicus [6],58.9%
same,Activity,Rattus norvegicus [7],58.3%
same,Activity,Rattus norvegicus [8],58.7%
same,Activity,Rattus norvegicus [9],63.6%
same,Activity,Rattus norvegicus [10],58.9%
same,inhibition in vivo at 100 mg/kg,Mus musculus [26],76.3%
same,Activity,Rattus norvegicus [11],62.1%
same,Activity,Rattus norvegicus [12],40%
same,Activity,Mus musculus [27],Non-toxic
same,Activity,Rattus norvegicus [13],63.3%
same,Activity,Mus musculus [28],Non-toxic
same,Activity,Rattus norvegicus [14],28.2%
same,Activity,Rattus norvegicus [15],41.7%
same,Activity,Rattus norvegicus [16],63.3%
same,Activity,Rattus norvegicus [17],14.7%
same,Activity,Rattus norvegicus [18],69.3%
same,Activity,Rattus norvegicus [19],40.6%
same,Activity,Rattus norvegicus [20],72.8%
same,inhibition in vivo at 100 mg/kg,Mus musculus [29],7.8%
same,Activity,Rattus norvegicus [21],39.3%
same,Activity,Rattus norvegicus [22],69.6%
same,Activity,Rattus norvegicus [23],67%
same,Activity,Rattus norvegicus [24],53.1%
CCN1CCc2c(c(C)nn2C(=O)Nc2cccc(C(F)(F)F)c2)C1,Activity,Rattus norvegicus [1],11.1%
same,Activity,Rattus norvegicus [2],15.7%
same,inhibition in vivo at 100 mg/kg,Mus musculus [25],23.1%
same,Activity,Rattus norvegicus [3],20.7%
same,Activity,Rattus norvegicus [4],12.1%
same,Activity,Rattus norvegicus [5],13.4%
same,Activity,Rattus norvegicus [6],11.1%
same,Activity,Rattus norvegicus [7],69.7%
same,Activity,Rattus norvegicus [8],30.2%
same,Activity,Rattus norvegicus [9],15.2%
same,Activity,Rattus norvegicus [10],20.5%
same,inhibition in vivo at 100 mg/kg,Mus musculus [26],56.1%
same,Activity,Rattus norvegicus [11],15.6%
same,Activity,Rattus norvegicus [12],20.9%
same,Activity,Mus musculus [27],Non-toxic
same,Activity,Rattus norvegicus [13],21.8%
same,Activity,Mus musculus [28],Non-toxic
same,Activity,Rattus norvegicus [14],10.2%
same,Activity,Rattus norvegicus [15],11.1%
same,Activity,Rattus norvegicus [16],10.6%
same,Activity,Rattus norvegicus [17],13.8%
same,Activity,Rattus norvegicus [18],13.3%
same,Activity,Rattus norvegicus [19],7%
same,Activity,Rattus norvegicus [20],12.5%
same,inhibition in vivo at 100 mg/kg,Mus musculus [29],4.4%
same,Activity,Rattus norvegicus [21],4.41%
same,Activity,Rattus norvegicus [22],11.8%
same,Activity,Rattus norvegicus [23],11.8%
same,Activity,Rattus norvegicus [24],13.7%
CCN1CCc2c(c(C(C)(C)C)nn2C(=O)Nc2cc(C)ccc2F)C1,Activity,Rattus norvegicus [1],4.5%
same,Activity,Rattus norvegicus [2],16.4%
same,inhibition in vivo at 100 mg/kg,Mus musculus [25],60.5%
same,Activity,Rattus norvegicus [3],15.5%
same,Activity,Rattus norvegicus [4],3.4%
same,Activity,Rattus norvegicus [5],13.8%
same,Activity,Rattus norvegicus [6],12.1%
same,Activity,Rattus norvegicus [7],12.2%
same,Activity,Rattus norvegicus [8],19.3%
same,Activity,Rattus norvegicus [9],20.5%
same,Activity,Rattus norvegicus [10],12.7%
same,inhibition in vivo at 100 mg/kg,Mus musculus [26],17.5%
same,Activity,Rattus norvegicus [11],12.1%
same,Activity,Rattus norvegicus [12],19.3%
same,Activity,Mus musculus [27],Non-toxic
same,Activity,Rattus norvegicus [13],8.8%
same,Activity,Mus musculus [28],Non-toxic
same,Activity,Rattus norvegicus [14],9.9%
same,Activity,Rattus norvegicus [15],12.2%
same,Activity,Rattus norvegicus [16],8.8%
same,Activity,Rattus norvegicus [17],7.5%
same,Activity,Rattus norvegicus [18],14.4%
same,Activity,Rattus norvegicus [19],12%
same,Activity,Rattus norvegicus [20],53.9%
same,inhibition in vivo at 100 mg/kg,Mus musculus [29],7%
same,Activity,Rattus norvegicus [21],19.7%
same,Activity,Rattus norvegicus [22],12.2%
same,Activity,Rattus norvegicus [23],4.5%
same,Activity,Rattus norvegicus [24],7.1%
